Compound activity (PubChem BioAssay)
bovine MsrA act: activators of bovine methionine sulfoxide reductase A; AID 602163; 0.3% of 360,000 active; purified bovine MsrA, absorbance read-out; activation, % at 10.6 µM; in the data active = activation above about 7.5%
MsrA inhibitor: inhibitors of bovine MsrA. inhibition, % at 15.5 µM. purified bovine MsrA, absorbance read-out. 0.75% of 360,000 active
TbMetRS inhib: blocks T. brucei methionyl-tRNA synthetase activity; purified T. brucei MetRS, ATP depletion, Kinase-Glo luminescence; inhibition, % at 11.9 µM; 0.4% of 360,000 active;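 active = inhibition above a per-plate cutoff of the control wells' mean inhibition plus 3 SD, cut at about 5.5% in these data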
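Test system: purified T. brucei MetRS enzyme. Also added: ATP, methionine and E. coli bulk tRNA substrates. Compound: 11.9 µM single point. Schedule: 15 min enzyme-compound preincubation, 2 h reaction, 10 min detection, 25 °C. Signal: luciferase luminescence of residual ATP, Kinase-Glo. Evaluation: percent inhibition versus plate control medians. Controls: DMSO wells, low control.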
proCasp7 act: activates human procaspase-7, counter-screen for procaspase-3 activators; P55210; recombinant procaspase-7, Ac-DEVD-pNA absorbance 405 nm; D23A/D198A/D206A triple mutant, cannot self-cleave; scale: DMSO 0, 5 µM enzyme 100; activation, % at 8.5 µM; 0.093% of 330,000 active; AID 463210;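 active = percent activation above the screen-wide mean plus 3 SD, cut at about 25% in these data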
Target sequence (P55210 whole entry D23A/D198A/D206A): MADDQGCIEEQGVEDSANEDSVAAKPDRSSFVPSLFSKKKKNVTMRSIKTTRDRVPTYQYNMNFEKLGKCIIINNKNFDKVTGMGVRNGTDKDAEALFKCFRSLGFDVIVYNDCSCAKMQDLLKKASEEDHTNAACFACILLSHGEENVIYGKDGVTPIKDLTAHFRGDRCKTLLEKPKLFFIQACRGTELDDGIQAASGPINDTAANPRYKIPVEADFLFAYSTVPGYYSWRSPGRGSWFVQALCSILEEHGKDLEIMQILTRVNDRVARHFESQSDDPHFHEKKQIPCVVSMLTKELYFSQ
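Detection: p-Nitroaniline absorbance at 405 nm, read at 0 and 120 min; system: Uncleavable procaspase-7 mutant enzyme; evaluation: % activation from two-timepoint absorbance difference, scaled to controls; times: 1 h enzyme–compound preincubation and 2 h substrate reaction, both 25 °C; buffer or medium: Zinc-free HEPES pH 7.4 with 300 mM NaCl, 0.01% Triton X-100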
proCasp3 act: procaspase-3 (human) activation; P42574; recombinant procaspase-3 D3A, Ac-DEVD-pNA absorbance 405 nm; activation, % at 8.5 µM; 0.11% of 330,000 active; AID 463141;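 active = activation above the mean of all tested compounds plus 3 SD, cut at about 21% in these data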
Target sequence (P42574 whole entry D9A/D28A/D175A): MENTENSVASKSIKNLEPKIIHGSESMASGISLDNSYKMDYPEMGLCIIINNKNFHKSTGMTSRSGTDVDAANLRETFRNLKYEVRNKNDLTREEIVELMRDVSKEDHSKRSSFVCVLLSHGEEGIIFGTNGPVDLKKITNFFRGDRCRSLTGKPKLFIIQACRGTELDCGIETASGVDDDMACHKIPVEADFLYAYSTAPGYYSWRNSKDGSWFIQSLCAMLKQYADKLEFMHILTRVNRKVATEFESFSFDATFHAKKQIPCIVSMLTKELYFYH
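Evaluation: percent activation relative to control range; Material: Procaspase-3 D3A mutant, all three cleavage aspartates alanine; Compound: single dose, 8.5 µM nominal compound, 0.8% DMSO; Replication: one well per compound; Signal: absorbance at 405 nm, 0 and 120 min; Schedule: 1 h preincubation plus 2 h reaction at 25 °C.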
MsrA inh confirm: bovine MsrA inhibition, confirmed. shares compounds with MsrA inhibitor. purified bovine MsrA, absorbance read-out. inhibition, % at 15.5 µM. 41% of 2,300 active. AID 651822;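 also: coupled to thioredoxin reductase with NADPH and selenocystamine and DMSO as substrate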
Hits are given with their value; 0 = inactive; - = no result given. A selection: hits, their analogues and other compounds. The true share with any hit is near 1.5%. Rule as the data show it, unless noted: active = inhibition above about 4.5%; inactive = the rest.

SMILES	bovine MsrA act	MsrA inhibitor	TbMetRS inhib	proCasp7 act	proCasp3 act	MsrA inh confirm
O=C(NCc1ccccc1)[C@H]1CCCN1C(=O)[C@H]1CCCN1C(=O)N1CCCCC1	-	0	-	-	-	-
Cc1cc(N=O)no1	-	0	-	-	-	-
O=C(/C=C/c1cccs1)Nc1ccncc1	0	5.9	0	0	0	5.3
COc1ccc(-c2csc(CCn3nc(C)cc3C)n2)cc1	0	0	0	0	0	-
CC(=O)Nc1c(-c2cc(=O)oc3cc(C)ccc23)oc2ccccc12	0	4.9	0	-	-	0
CN1CC[C@@H]2CN(S(=O)(=O)c3ccccc3)[C@H](c3ccccc3Br)C[C@@H]21	-	0	-	-	-	-
Cc1ccccc1Nc1nnc(SCC(=O)N(C)C2CCS(=O)(=O)C2)s1 (centres undefined)	0	0	0	0	0	-
CSc1ccc(/C=C(/NC(=O)c2ccco2)C(=O)NCc2ccco2)cc1	0	6.3	0	-	-	0
Nc1nc2ccccc2n1/N=C/c1ccc(Br)cc1	0	0	0	0	0	-
COC(=O)[C@]12C[C@H](CC(=O)N3CCC(c4ccccc4)CC3)C(=O)N(CCc3ccc(OC)c(OC)c3)C1=C[C@H](C(C)(C)C)O[C@@H]2C	-	0	-	-	-	-
COCCn1c(=S)[nH]c2sc3c(c2c1=O)CCCC3	0	5.5	0	0	0	0
COC(=O)[C@]12C[C@H](CC(=O)N3CCOCC3)C(=O)N(CCC3=CCCCC3)C1=C[C@H](C(C)(C)C)O[C@@H]2C	-	0	-	-	-	-
COc1cc(-c2nc3ccccn3c2/N=C/c2cc(OC)c(O)cc2Cl)ccc1O	0	4.7	0	0	0	0
O=C(N/N=C/c1cnc2ccccc2n1)c1cccc(F)c1	0	5.8	0	0	0	0
Cc1[nH]c2ccccc2c1/C=N/NC(=O)c1ccc(N)cc1	0	5.5	0	0	0	4.7
COc1cc(N(C)C)ccc1C=c1c2ccccc2n2c1cc(-c1ccccc1)[n+]2C	0	0	0	-	-	-
Cc1cc(-c2nc3ccccc3s2)ccc1N	0	4.7	0	-	-	0
CC(Sc1ccc(Cl)cc1)C(=O)NCc1ccc2c(c1)OCO2 (centres undefined)	0	0	0	0	0	-
Cc1cc(C)c2nc3sc(C(=O)N4CCOCC4)c(N)c3cc2c1	0	0	0	0	0	-
Cn1cc(/C=C(\NC(=O)c2ccccc2)C(=O)NCCN2CCOCC2)c2ccccc21	0	0	0	0	0	-
O=C(c1ccc2c(c1)C(=O)NC2=O)c1ccc2c(c1)C(=O)NC2=O	-	0	-	-	-	-
Cn1cc(C(=O)Nc2ccc(F)c(Cl)c2)cn1	0	0	0	0	0	-
C/C(=N\N=C(/N)SC1CC(=O)N(c2ccc(Cl)cc2)C1=O)c1cccs1 (centres undefined)	0	0	0	0	0	-
CCCn1c(O)c(N=NC(=O)c2ccco2)c2ccccc21	0	4.7	0	0	0	5.3
CC(=O)c1sc(NC(=O)c2ccc(Br)o2)nc1C	0	5.6	0	0	0	0
SMILES	bovine MsrA act	MsrA inhibitor	TbMetRS inhib	proCasp7 act	proCasp3 act	MsrA inh confirm
O=C(/C=C(\Nc1ccc(F)cc1)c1ccccc1)c1ccccc1	-	0	-	-	-	-
CCCCCCCCN1C(=O)[C@@H](CC(=O)N2CCN(C(=O)OCC)CC2)C[C@@]2(C(=O)OC)C1=C[C@H](C(C)(C)C)O[C@@H]2C	-	0	-	-	-	-
OCCCN=c1cc(-c2ccccc2)oc2ccc(Cl)cc12	0	4.8	0	0	0	0
O=C(N/N=C/C=C/c1ccccc1)c1ccccn1	0	0	0	0	0	-
Cc1[nH]c2ccccc2c1/C=N/NC(=O)c1cccc(Br)c1	0	-	0	0	0	-
COc1ccc(/C=N/n2c(C3CCCCC3)n[nH]c2=S)c(OC)c1	0	8.8	0	0	0	8.6
O=C(O)c1cc(-c2ccc(/C=N/N3C(=O)C4C5C=CC(CC5)C4C3=O)o2)ccc1Cl (centres undefined)	0	7.4	0	0	0	5.8
Nc1ccc(-c2nc3ccccc3s2)cn1	0	5.3	0	0	0	0
O=C(CCc1c[nH]c2ccccc12)Nc1ccc(Oc2cccnc2)cc1	-	0	-	-	-	-
CCn1cc(/C=C(\NC(=O)c2cc(OC)c(OC)c(OC)c2)C(=O)NCCN2CCOCC2)c2ccccc21	0	0	0	0	0	-
CC(C)[C@H](NC(=O)CC1CCCC1)C(=O)N1CCC[C@H]1C(=O)NCCc1ccccc1Cl	-	0	-	-	-	-
Cn1cnnc1SCc1ccc(C(=O)N/N=C/c2cccs2)cc1	0	4.7	0	0	0	0
NC(=S)N/N=C/c1ccc(-c2cccc([N+](=O)[O-])c2)o1	0	5.1	0	0	0	7.6
NCc1ccc(OCCCN2CCC(C(O)(C3=CCCC3)c3ccccc3)CC2)cc1 (centres undefined)	-	0	-	-	-	-
Cc1[nH]c2ccccc2c1/C=N/NC(N)=S	0	5.8	0	0	0	4.7
N#Cc1c(-c2ccc(Cl)cc2)c(C#N)c(=O)n(N)c1N	0	4.9	0	0	0	0
Cc1[nH]c2ccccc2c1/C=N/NC(=O)c1ccccc1	0	6.2	0	0	0	0
COc1ccc(C(=O)N/C(=C\c2cn(C)c3ccccc23)C(=O)NCCCN2CCOCC2)cc1	0	5.3	0	0	0	0
Cc1csc(Nc2nc(N)c(C(=O)Nc3ccccc3)o2)n1	0	5.7	0	0	0	5.0
O=C(Nc1ccccc1)C1=C[C@H](c2csc3ccccc23)C[C@H](OCc2ccc(CO)cc2)O1	0	0	0	0	0	-
NS(=O)(=O)c1ccc2c(c1)C(=NO)c1cc(S(N)(=O)=O)ccc1-2	0	0	0	0	0	-
Cc1cc2ccccn2c1C(=O)Nc1ccccc1	0	5.1	0	0	0	0
COc1ccc(C(=O)N/C(=C\c2cn(C)c3ccccc23)C(=O)NCCN2CCOCC2)cc1OC	0	4.8	0	0	0	0
COC(=O)[C@]12C[C@H](CC(=O)N3CCCC3)C(=O)N(Cc3ccc4c(c3)OCO4)C1=C[C@H](COCc1ccccc1)O[C@@H]2C	-	0	-	-	-	-
CCOC(=O)c1cc(-c2ccc(Cl)cc2)nc2c1c(C)nn2CCC#N	0	0	0	0	0	-
SMILES	bovine MsrA act	MsrA inhibitor	TbMetRS inhib	proCasp7 act	proCasp3 act	MsrA inh confirm
O=C(C(=O)N1CCN(S(=O)(=O)c2ccc(C(F)(F)F)cc2)CC1)c1cccc(C(F)(F)F)c1	-	0	-	-	-	-
O=C1C2C3C=CC(C4CC34)C2C(=O)N1/N=C/c1ccc(-c2ccc(Cl)cc2[N+](=O)[O-])o1 (centres undefined)	0	0	0	0	0	-
N#C/C(=C\c1ccncc1)c1nc2ccccc2o1	0	0	0	0	0	-
Nc1nc2ccccc2n1/N=C/c1ccc2c(c1)OCO2	0	19.4	0	0	0	13.7
CNC[C@H]1OCc2cnnn2CCCC(=O)N([C@@H](C)CO)C[C@@H]1C	-	0	-	-	-	-
Cc1ccc(C)c(OCC(=O)N/N=C\c2cccn2C)c1	0	5.1	0	0	0	0
COC(=O)C1=C(C)N(Cc2ccccc2C(F)(F)F)C(=NCc2ccc(C(F)(F)F)cc2)NC1c1cccc(F)c1 (centres undefined)	-	0	-	-	-	-
COc1ccc(OCc2nnc(SCc3ccc(C(=O)O)cc3)o2)cc1	0	0	0	0	0	-
O=C1NC(=S)N/C1=C/c1cc([N+](=O)[O-])ccc1N1CCOCC1	0	5.0	0	0	0	0
